# Experimental data as given in ChEMBL document CHEMBL3352121, “Modulation of Activity Profiles for Largazole-Based HDAC Inhibitors through Alteration of Prodrug Properties” (ACS Med Chem Lett, 2014).
# Calls of active or inactive are those of the source. The calls are words filed in the database; no cut-off is given here.
# Columns and labels:
# HCT-116 [1] = assay: In vivo inhibition of HDAC in tumor of human HCT116 cells xenografted nu/nu mouse assessed as increase in histone hyperacetylation at 10 mg/kg, ip after 4 to 24 hrs by immunoblotting method; assay type: functional, organism-based; parameters: dose 10 mg/kg
# Summary of the method: (§1)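 HCT116 xenograft mice were dosed intraperitoneally at 10 or 50 mg/kg. Tumors were excised after 4, 12 and 24 h, n = 2. Histone hyperacetylation in tumor tissue was assessed by immunoblotting.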
# [2] = Drug metabolism in tumor of human HCT116 cells xenografted nu/nu mouse assessed largazole thiol formation at 50 mg/kg, po by HPLC-MS method; settings: in vivo
# [3] = Drug metabolism in tumor of human HCT116 cells xenografted nu/nu mouse assessed as time for maximum largazole thiol level at 10 mg/kg, ip by HPLC-MS method; assay type: ADME, organism-based, Neoplasm, HCT-116; parameters: dose 10 mg/kg, route intraperitoneal; settings: in vivo
# Serum = assay: Drug metabolism in mouse serum assessed as largazole thiol formation after 0.25 to 1440 mins by HPLC-MS method; assay type: ADME, cell-free
# HCT-116 [4] = assay: In vivo inhibition of HDAC in tumor of human HCT116 cells xenografted nu/nu mouse assessed as increase in histone hyperacetylation at 50 mg/kg, po after 4 to 12 hrs by immunoblotting method; assay type: functional, organism-based; parameters: dose 50 mg/kg
# Summary of the method: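 Mice bearing HCT116 xenografts were dosed intraperitoneally at 10 or 50 mg/kg, or orally at 50 mg/kg. Tumors were excised at 4, 12 and 24 h. Histone hyperacetylation in the tumors was assessed by immunoblot, n = 2.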
# [5] = Drug metabolism in human HCT116 cells protein lysate solution assessed as largazole thiol formation at 25 ug/mL after 30 mins by HPLC-MS method; assay type: ADME, cell-based; settings: hct-116, 0.5 h
# HCT-116 [6] = assay: In vivo inhibition of HDAC in tumor of human HCT116 cells xenografted nu/nu mouse assessed as increase in histone hyperacetylation at 50 mg/kg, ip after 4 to 24 hrs by immunoblotting method; assay type: functional, organism-based; parameters: dose 50 mg/kg; summary of the method: as §1
# [7] = Drug metabolism in tumor of human HCT116 cells xenografted nu/nu mouse assessed as time for maximum largazole thiol level at 50 mg/kg, ip by HPLC-MS method; assay type: ADME, organism-based, Neoplasm, HCT-116; parameters: dose 50 mg/kg, route intraperitoneal; settings: in vivo
# [8] = molecular target: Histone deacetylase (Homo sapiens) (UniProt Q13547+O15379+Q9UBN7+Q92769+Q9UQL6+Q8WUI4+Q9BY41+Q96DB2+P56524+Q9UKV0+Q969S8); assay: Inhibition of HDAC in human HCT116 cells assessed as increase in histone H3 (Lys9/14) hyperacetylation after 8 to 24 hrs by immunoblotting method; assay type: cell-based; settings: HCT-116
# Summary of the method: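 HCT116 cells were treated across a dose range. Cellular HDAC inhibition was read as histone H3 (Lys9/14) hyperacetylation by immunoblot at 8 and 24 h post-treatment.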
# HCT-116 [9] = assay: In vivo inhibition of HDAC in tumor of human HCT116 cells xenografted nu/nu mouse assessed as increase in histone hyperacetylation at 50 mg/kg, ip after 4 hrs by immunoblotting method; assay type: functional, organism-based; parameters: dose 50 mg/kg; summary of the method: as §1
# Histone deacetylase 4 [10] = molecular target: T1, Histone deacetylase 4 (Homo sapiens, UniProt P56524); assay: Inhibition of HDAC4 (unknown origin) incubated for 30 mins in presence of BSA and in absence of DTT by fluorescence assay
# Histone deacetylase 5 [11] = molecular target: T2, Histone deacetylase 5 (Homo sapiens, UniProt Q9UQL6); assay: Inhibition of HDAC5 (unknown origin) at 1 uM incubated for 30 mins in presence of BSA and in absence of DTT by fluorescence assay
# Summary of the method: (§2)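 Purified-HDAC assay, single point: percent inhibition read at 1 μM, the highest concentration tested.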
# Histone deacetylase 9 [12] = molecular target: T3, Histone deacetylase 9 (Homo sapiens, UniProt Q9UKV0); assay: Inhibition of HDAC9 (unknown origin) incubated for 30 mins in presence of BSA and in absence of DTT by fluorescence assay
# Histone deacetylase 5 [13] = molecular target: T2, Histone deacetylase 5; assay: Inhibition of HDAC5 (unknown origin) incubated for 30 mins in presence of BSA and in absence of DTT by fluorescence assay
# Histone deacetylase 7 = molecular target: T4, Histone deacetylase 7 (Homo sapiens, UniProt Q8WUI4); assay: Inhibition of HDAC7 (unknown origin) incubated for 30 mins in presence of BSA and in absence of DTT by fluorescence assay
# T4 sequence (Q8WUI4 whole entry): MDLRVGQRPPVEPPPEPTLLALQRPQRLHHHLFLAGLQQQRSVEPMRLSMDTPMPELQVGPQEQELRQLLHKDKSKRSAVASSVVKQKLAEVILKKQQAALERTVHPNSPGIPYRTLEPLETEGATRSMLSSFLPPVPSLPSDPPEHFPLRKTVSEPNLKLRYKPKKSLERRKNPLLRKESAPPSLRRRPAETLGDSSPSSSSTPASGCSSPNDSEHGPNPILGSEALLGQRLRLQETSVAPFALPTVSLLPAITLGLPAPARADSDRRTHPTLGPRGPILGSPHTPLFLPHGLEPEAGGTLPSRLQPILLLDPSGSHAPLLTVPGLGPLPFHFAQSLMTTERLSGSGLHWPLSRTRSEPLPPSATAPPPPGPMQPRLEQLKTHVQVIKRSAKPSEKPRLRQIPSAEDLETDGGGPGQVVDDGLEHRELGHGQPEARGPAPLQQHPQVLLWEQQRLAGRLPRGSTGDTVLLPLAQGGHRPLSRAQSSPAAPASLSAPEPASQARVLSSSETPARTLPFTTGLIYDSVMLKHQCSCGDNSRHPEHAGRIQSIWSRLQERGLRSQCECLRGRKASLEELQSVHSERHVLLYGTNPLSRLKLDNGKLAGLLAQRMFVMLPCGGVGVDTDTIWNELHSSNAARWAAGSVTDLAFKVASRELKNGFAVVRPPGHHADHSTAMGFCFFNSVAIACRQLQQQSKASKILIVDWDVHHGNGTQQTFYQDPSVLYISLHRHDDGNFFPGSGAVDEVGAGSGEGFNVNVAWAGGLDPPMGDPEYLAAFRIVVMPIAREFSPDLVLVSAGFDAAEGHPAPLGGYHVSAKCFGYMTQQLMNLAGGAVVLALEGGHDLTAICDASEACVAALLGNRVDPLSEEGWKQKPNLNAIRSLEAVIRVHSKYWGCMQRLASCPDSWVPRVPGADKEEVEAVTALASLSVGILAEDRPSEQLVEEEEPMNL
# Histone deacetylase 4 [14] = molecular target: T1, Histone deacetylase 4; assay: Inhibition of HDAC4 (unknown origin) at 1 uM incubated for 30 mins in presence of BSA and in absence of DTT by fluorescence assay; summary of the method: as §2
# [15] = molecular target: T5, Histone deacetylase 7 (Homo sapiens) (UniProt Q8WUI4); assay: Inhibition of HDAC7 (unknown origin) at 1 uM incubated for 30 mins in presence of BSA and in absence of DTT by fluorescence assay; summary of the method: as §2
# T5 sequence (whole entry): T4 sequence (Q8WUI4 whole entry)
# [16] = Antiproliferative activity against human HCT116 cells after 48 hrs in absence of DTT by MTT assay; assay type: functional, cell-based; settings: HCT-116, 48 h
# Histone deacetylase 9 [17] = molecular target: T3, Histone deacetylase 9; assay: Inhibition of HDAC9 (unknown origin) at 1 uM incubated for 30 mins in presence of BSA and in absence of DTT by fluorescence assay; summary of the method: as §2
# T1 sequence (P56524 whole entry): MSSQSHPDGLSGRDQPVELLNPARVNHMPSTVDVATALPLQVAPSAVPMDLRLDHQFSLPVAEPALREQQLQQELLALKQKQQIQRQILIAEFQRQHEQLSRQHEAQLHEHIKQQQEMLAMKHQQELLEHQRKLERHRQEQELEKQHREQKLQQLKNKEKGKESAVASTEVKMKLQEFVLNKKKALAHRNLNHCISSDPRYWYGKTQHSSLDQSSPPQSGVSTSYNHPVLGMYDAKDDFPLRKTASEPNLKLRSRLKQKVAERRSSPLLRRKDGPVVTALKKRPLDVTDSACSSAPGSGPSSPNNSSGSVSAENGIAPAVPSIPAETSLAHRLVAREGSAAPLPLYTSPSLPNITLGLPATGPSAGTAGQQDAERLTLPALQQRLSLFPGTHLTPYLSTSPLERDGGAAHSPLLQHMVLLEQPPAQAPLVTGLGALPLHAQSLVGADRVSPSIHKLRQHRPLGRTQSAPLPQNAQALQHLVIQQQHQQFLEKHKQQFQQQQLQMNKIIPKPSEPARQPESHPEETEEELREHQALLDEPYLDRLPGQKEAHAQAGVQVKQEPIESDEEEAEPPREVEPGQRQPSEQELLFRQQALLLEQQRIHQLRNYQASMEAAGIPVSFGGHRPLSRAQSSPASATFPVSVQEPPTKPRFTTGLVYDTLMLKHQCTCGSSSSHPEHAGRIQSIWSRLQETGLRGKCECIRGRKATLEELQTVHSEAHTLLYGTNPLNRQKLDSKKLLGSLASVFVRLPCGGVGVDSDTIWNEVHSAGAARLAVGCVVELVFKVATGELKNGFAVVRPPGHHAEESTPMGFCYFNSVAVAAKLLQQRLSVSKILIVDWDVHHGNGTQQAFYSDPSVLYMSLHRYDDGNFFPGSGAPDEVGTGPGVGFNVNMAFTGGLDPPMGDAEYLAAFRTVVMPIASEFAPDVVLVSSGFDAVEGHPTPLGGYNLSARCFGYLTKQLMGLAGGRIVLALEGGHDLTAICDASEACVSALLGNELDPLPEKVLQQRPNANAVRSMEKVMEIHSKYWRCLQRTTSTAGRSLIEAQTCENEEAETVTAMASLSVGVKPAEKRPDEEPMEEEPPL
# T3 sequence (Q9UKV0 whole entry): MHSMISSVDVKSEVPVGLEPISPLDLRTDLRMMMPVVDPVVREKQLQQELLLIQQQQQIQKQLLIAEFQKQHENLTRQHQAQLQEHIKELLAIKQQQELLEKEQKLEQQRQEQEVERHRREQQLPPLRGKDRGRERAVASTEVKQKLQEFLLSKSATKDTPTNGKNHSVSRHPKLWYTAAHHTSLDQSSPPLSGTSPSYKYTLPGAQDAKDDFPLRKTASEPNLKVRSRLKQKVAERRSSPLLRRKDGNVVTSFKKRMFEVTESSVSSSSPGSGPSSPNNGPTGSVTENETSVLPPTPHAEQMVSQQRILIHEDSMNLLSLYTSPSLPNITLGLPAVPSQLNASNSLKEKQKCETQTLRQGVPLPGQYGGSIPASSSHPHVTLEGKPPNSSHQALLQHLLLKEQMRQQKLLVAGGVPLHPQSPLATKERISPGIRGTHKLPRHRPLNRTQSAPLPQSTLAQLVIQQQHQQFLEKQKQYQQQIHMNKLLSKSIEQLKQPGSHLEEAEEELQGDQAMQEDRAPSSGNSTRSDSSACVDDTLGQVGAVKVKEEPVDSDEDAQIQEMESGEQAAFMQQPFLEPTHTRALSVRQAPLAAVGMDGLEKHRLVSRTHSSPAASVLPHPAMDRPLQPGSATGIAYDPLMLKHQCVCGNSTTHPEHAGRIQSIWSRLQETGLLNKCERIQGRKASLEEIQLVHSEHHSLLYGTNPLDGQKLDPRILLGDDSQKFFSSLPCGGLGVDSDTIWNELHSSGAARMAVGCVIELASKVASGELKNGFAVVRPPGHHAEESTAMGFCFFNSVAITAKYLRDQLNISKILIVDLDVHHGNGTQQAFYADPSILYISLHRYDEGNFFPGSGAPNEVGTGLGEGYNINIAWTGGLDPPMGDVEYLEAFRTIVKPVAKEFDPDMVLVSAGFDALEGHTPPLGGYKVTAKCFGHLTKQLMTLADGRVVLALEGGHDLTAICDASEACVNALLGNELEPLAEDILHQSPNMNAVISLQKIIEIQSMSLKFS
# T2 sequence (Q9UQL6 whole entry): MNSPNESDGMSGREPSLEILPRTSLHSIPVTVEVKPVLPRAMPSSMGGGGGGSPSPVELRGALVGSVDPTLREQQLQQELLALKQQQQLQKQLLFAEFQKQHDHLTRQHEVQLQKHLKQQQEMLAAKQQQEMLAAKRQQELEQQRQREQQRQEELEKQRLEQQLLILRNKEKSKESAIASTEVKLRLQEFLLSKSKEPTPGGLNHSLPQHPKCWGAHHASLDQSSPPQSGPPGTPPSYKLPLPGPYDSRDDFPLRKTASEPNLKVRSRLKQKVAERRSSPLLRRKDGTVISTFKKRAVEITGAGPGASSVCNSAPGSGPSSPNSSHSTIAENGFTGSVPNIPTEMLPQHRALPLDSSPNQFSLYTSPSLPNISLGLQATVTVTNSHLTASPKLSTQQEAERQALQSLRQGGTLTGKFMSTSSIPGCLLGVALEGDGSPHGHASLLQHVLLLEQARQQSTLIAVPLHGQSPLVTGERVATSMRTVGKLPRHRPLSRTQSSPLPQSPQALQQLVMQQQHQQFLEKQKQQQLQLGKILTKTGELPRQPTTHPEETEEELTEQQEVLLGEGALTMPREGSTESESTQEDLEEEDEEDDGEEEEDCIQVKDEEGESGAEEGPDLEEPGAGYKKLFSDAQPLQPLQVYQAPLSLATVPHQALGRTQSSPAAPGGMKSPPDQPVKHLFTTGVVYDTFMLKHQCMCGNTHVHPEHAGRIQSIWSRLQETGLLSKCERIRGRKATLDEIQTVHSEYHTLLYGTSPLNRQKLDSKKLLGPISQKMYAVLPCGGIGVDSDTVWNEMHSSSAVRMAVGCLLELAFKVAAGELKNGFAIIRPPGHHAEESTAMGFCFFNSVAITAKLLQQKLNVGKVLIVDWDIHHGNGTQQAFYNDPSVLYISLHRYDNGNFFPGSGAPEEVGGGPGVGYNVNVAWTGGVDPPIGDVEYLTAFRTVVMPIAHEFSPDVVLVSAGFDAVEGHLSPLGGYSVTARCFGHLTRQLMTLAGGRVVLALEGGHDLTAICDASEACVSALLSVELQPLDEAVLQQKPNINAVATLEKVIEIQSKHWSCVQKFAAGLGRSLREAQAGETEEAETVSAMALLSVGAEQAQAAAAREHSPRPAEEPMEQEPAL
Structure (SMILES),inhibition (HCT-116 [1]),Drug metabolism [2],Tmax [3] [h],Drug metabolism (Serum),inhibition (HCT-116 [4]),Drug metabolism [5],inhibition (HCT-116 [6]),Tmax [7] [h],inhibition [8],inhibition (HCT-116 [9]),IC50 (Histone deacetylase 4 [10]),inhibition (Histone deacetylase 5 [11]) [%],IC50 (Histone deacetylase 9 [12]),IC50 (Histone deacetylase 5 [13]),IC50 (Histone deacetylase 7),inhibition (Histone deacetylase 4 [14]) [%],inhibition [15] [%],IC50 [16] [nM],inhibition (Histone deacetylase 9 [17]) [%]
CCCCCCCC(=O)SCC/C=C/[C@@H]1CC(=O)NCc2nc(cs2)C2=N[C@@](C)(CS2)C(=O)N[C@@H](C(C)C)C(=O)O1 [LARGAZOLE],Active,metabolite_detected,4,metabolite_detected,Active,metabolite_detected,Active,4,Dose-dependent effect,Active,–,–,–,–,–,–,–,–,–
CC(C)[C@H]1NC(=O)[C@]2(C)CSC(=N2)c2csc(n2)CNC(=O)C[C@@H](/C=C/CCS)OC1=O [LARGAZOLE THIOL],–,–,–,–,–,–,–,–,–,–,Not Active,< 20,Not Active,Not Active,Not Active,< 20,< 20,5.9,< 20
